Data reported in ChEMBL document CHEMBL3286129, “Optimization of peptidomimetic boronates bearing a P3 bicyclic scaffold as proteasome inhibitors” (Eur J Med Chem, 2014).

Assays:
[1] = Growth inhibition of human HCC2998 cells; type: functional; conditions: HCC 2998
[2] = test system: MDA-MB-468; test: Growth inhibition of human MDA-MB-468 cells; type: functional
[3] = test system: K562; test: Growth inhibition of human K562 cells; type: functional
[4] = test system: SK-MEL-2; test: Growth inhibition of human SK-MEL-2 cells; type: functional
[5] = Cytotoxicity against human ovarian cancer cells assessed as cell growth at 10 uM relative to control; type: functional; conditions: Cancer cell lines, read-out: Activity
In short: (§1)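 Single-concentration screen against a panel of human cancer cell lines. Each value is the mean percent growth across the cell lines of that tumour subpanel.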

[6] = test system: 786-0; test: Growth inhibition of human 786-0 cells; type: functional
[7] = Cytotoxicity against human NSCLC cells assessed as cell growth at 10 uM relative to control; type: functional; conditions: read-out: Activity; in short: as §1
[8] = test system: A498; test: Growth inhibition of human A498 cells; type: functional
[9] = test system: HL-60(TB); test: Growth inhibition of human HL-60(TB) cells; type: functional; conditions: read-out: LC50 (the source's name)
[10] = test system: RPMI-8226; test: Growth inhibition of human RPMI8226 cells; type: functional
[11] = Cytotoxicity against human prostate cancer cells assessed as cell growth at 10 uM relative to control; type: functional; conditions: Cancer cell lines, read-out: Activity; in short: as §1
[12] = test system: M14; test: Growth inhibition of human M14 cells; type: functional
[13] = test system: A549; test: Growth inhibition of human A549/ATCC cells; type: functional
[14] = test system: CCRF-CEM; test: Growth inhibition of human CCRF-CEM cells; type: functional
[15] = Growth inhibition of human OVCAR3 cells; type: functional; conditions: OVCAR-3
[16] = test system: NCI-H23; test: Growth inhibition of human NCI-H23 cells; type: functional
[17] = test system: T47D; test: Growth inhibition of human T47D cells; type: functional
[18] = test system: TK-10; test: Growth inhibition of human TK10 cells; type: functional
[19] = Growth inhibition of human NCI-ADR-RES cells; type: functional
[20] = biological target: T1, Proteasome Macropain subunit MB1 (Homo sapiens) (UniProt P28074); test: Inhibition of chymotrypsin-like activity of 20S proteasome in human erythrocytes using Suc-Leu-Leu-Val-Tyr-AMC as substrate at 20 uM by fluorescence assay relative to control
T1 sequence (whole entry): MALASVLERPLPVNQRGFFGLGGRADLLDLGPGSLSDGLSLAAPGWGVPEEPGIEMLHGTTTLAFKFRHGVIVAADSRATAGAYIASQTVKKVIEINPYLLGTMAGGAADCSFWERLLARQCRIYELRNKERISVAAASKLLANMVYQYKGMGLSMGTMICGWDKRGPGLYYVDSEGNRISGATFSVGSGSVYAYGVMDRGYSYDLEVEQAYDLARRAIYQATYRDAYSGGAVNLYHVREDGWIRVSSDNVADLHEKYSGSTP
In short: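 Single inhibitor concentration, equivalent DMSO as negative control. AMC fluorescence read at ex 380/em 460 nm; percent inhibition of ChT-L activity.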

[21] = test system: PC-3; test: Growth inhibition of human PC3 cells; type: functional
[22] = Growth inhibition of human BT549 cells; type: functional
[23] = test system: CAKI-1; test: Growth inhibition of human CAKI-1 cells; type: functional
[24] = test system: NCI-H460; test: Growth inhibition of human NCI-H460 cells; type: functional
[25] = test system: SW-620; test: Growth inhibition of human SW620 cells; type: functional
[26] = test system: KM12; test: Growth inhibition of human KM12 cells; type: functional
[27] = Growth inhibition of human OVCAR5 cells; type: functional; conditions: OVCAR-5
[28] = Cytotoxicity against human colon cancer cells assessed as cell growth at 10 uM relative to control; type: functional; conditions: Cancer cell lines, read-out: Activity; in short: as §1
[29] = Growth inhibition of human UACC62 cells; type: functional; conditions: UACC-62
[30] = test system: SK-MEL-28; test: Growth inhibition of human SK-MEL-28 cells; type: functional
[31] = test system: U-251; test: Growth inhibition of human U251 cells; type: functional
[32] = test system: SNB-75; test: Growth inhibition of human SNB75 cells; type: functional
[33] = Growth inhibition of human HCT15 cells; type: functional
[34] = Growth inhibition of human UACC257 cells; type: functional; conditions: UACC-257
[35] = test system: HCT-116; test: Growth inhibition of human HCT116 cells; type: functional
[36] = Cytotoxicity against human melanoma cells assessed as cell growth at 10 uM relative to control; type: functional; conditions: read-out: Activity; in short: as §1
[37] = read-out: LC50 (the source's name)

CC(C)C[C@H](NC(=O)CCn1ccc2ccc(Br)cc2c1=O)B(O)O
GI50 [1]: 1.14 µM | LC50 [1]: 8.42 µM | TGI [1]: 3.09 µM | GI50 [2]: 0.26 µM | TGI [2]: 0.74 µM | CC50 [2, 37]: > 100 µM | GI50 [3]: 1.08 µM | TGI [3]: > 100 µM | CC50 [3, 37]: > 100 µM | GI50 [4]: 0.46 µM | LC50 [4]: > 100 µM | TGI [4]: 4.56 µM | growth at 10 µM [5]: 38.8% | GI50 [6]: 0.82 µM | TGI [6]: > 100 µM | CC50 [6, 37]: > 100 µM | growth at 10 µM [7]: 8.79% | GI50 [8]: 0.13 µM | LC50 [8]: > 100 µM | TGI [8]: 0.74 µM | CC50 [9]: > 100 µM | GI50 [10]: 0.32 µM | TGI [10]: > 100 µM | CC50 [10, 37]: > 100 µM | growth at 10 µM [11]: 34.5% | GI50 [12]: 0.36 µM | LC50 (concentration killing 50% of cells) [12]: > 100 µM | TGI [12]: 3.88 µM | GI50 [13]: 2.39 µM | TGI [13]: > 100 µM | CC50 [13, 37]: > 100 µM | GI50 [14]: 0.43 µM | TGI [14]: > 100 µM | CC50 [14, 37]: > 100 µM | GI50 [15]: 0.33 µM | LC50 (concentration killing 50% of cells) [15]: 10.6 µM | TGI [15]: 1.21 µM | GI50 [16]: 1.59 µM | TGI [16]: > 100 µM | CC50 [16, 37]: > 100 µM | GI50 [17]: 0.78 µM | TGI [17]: 6.09 µM | CC50 [17, 37]: > 100 µM | GI50 [18]: 0.37 µM | LC50 [18]: > 100 µM | TGI [18]: 15.6 µM | GI50 [19]: 17.4 µM | LC50 [19]: > 100 µM | TGI [19]: > 100 µM | inhibition [20]: > 40% | GI50 [21]: 4.19 µM | TGI [21]: > 100 µM | CC50 [21, 37]: > 100 µM | GI50 ([22]; BT-549): 0.36 µM | TGI ([22]; BT-549): 4.32 µM | CC50 ([22]; BT-549, read-out: LC50 (the source's name)): > 100 µM | GI50 [23]: 0.47 µM | TGI [23]: 10 µM | CC50 [23, 37]: > 100 µM | GI50 [24]: 3.18 µM | LC50 [24]: > 100 µM | TGI [24]: > 100 µM | GI50 [25]: 0.38 µM | LC50 [25]: > 100 µM | TGI [25]: > 100 µM | GI50 [26]: 1.33 µM | LC50 [26]: > 100 µM | TGI [26]: 4.38 µM | GI50 [27]: 3.15 µM | LC50 [27]: > 100 µM | TGI [27]: 97.3 µM | growth at 10 µM [28]: 4.45% | GI50 [29]: 0.46 µM | LC50 (concentration killing 50% of cells) [29]: 28.5 µM | TGI [29]: 2.44 µM | GI50 [30]: 0.52 µM | TGI [30]: 29.7 µM | CC50 [30, 37]: > 100 µM | GI50 [31]: 1.18 µM | TGI [31]: > 100 µM | CC50 [31, 37]: > 100 µM | GI50 [32]: 0.46 µM | LC50 [32]: > 100 µM | TGI [32]: 3.82 µM | GI50 ([33]; HCT-15): 1.61 µM | TGI ([33]; HCT-15): 22.1 µM | CC50 ([33]; HCT-15, read-out: LC50 (the source's name)): > 100 µM | GI50 [34]: 0.73 µM | TGI [34]: 2.86 µM | GI50 [35]: 0.34 µM | LC50 [35]: > 100 µM | TGI [35]: 2.55 µM | growth at 10 µM [36]: -19.2%
